{"source": "ChEMBL document CHEMBL1137333", "about": "“Synthesis, radiosynthesis, and biological evaluation of carbon-11 labeled 2beta-carbomethoxy-3beta-(3'-((Z)-2-haloethenyl)phenyl)nortropanes: candidate radioligands for in vivo imaging of the serotonin transporter with positron emission tomography” (J Med Chem, 2006)", "key": {"[1]": {"system": "Cynomolgus monkey", "test": "Uptake in anesthetized cynomolgus monkey medulla after 3.5 mins", "assay_type": "ADME, organism-based, Medulla of organ", "conditions": "in vivo", "procedure,_shortened": "(§1)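 Baseline microPET scan (P4 scanner) of anesthetized cynomolgus monkeys after injection of the carbon-11 labelled nortropane tracer. Two baseline studies were run per tracer. Radioactivity was followed over time in regional brain time-activity curves.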"}, "[2]": {"system": "Cynomolgus monkey", "test": "Uptake in anesthetized cynomolgus monkey medulla after 6.5 mins", "assay_type": "ADME, organism-based, Medulla of organ", "conditions": "in vivo", "procedure,_shortened": "as §1"}, "[3]": {"system": "Cynomolgus monkey", "test": "Uptake in anesthetized cynomolgus monkey medulla after 15.5 mins", "assay_type": "ADME, organism-based, Medulla of organ", "conditions": "in vivo", "procedure,_shortened": "as §1"}, "[4]": {"system": "Cynomolgus monkey", "test": "Uptake in anesthetized cynomolgus monkey medulla after 35.0 mins", "assay_type": "ADME, organism-based, Medulla of organ", "conditions": "in vivo", "procedure,_shortened": "as §1"}, "[5]": {"system": "Cynomolgus monkey", "test": "Uptake in anesthetized cynomolgus monkey medulla after 65.0 mins", "assay_type": "ADME, organism-based, Medulla of organ", "conditions": "in vivo", "procedure,_shortened": "as §1"}, "[6]": {"system": "Cynomolgus monkey", "test": "Uptake in anesthetized cynomolgus monkey medulla after 75.0 mins", "assay_type": "ADME, organism-based, Medulla of organ", "conditions": "in vivo, 1.25 h", "procedure,_shortened": "as §1"}, "[7]": {"system": "Cynomolgus monkey", "test": "Uptake in anesthetized cynomolgus monkey medulla after 115.0 mins", "assay_type": "ADME, organism-based, Medulla of organ", "conditions": "in vivo", "procedure,_shortened": "as §1"}, "[8]": {"system": "Cynomolgus monkey", "test": "Uptake in anesthetized cynomolgus monkey cerebellum after 2.5 mins", "assay_type": "ADME, organism-based, Macaca mulatta", "conditions": "rhesus monkey, in vivo", "procedure,_shortened": "(§2)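 Baseline microPET (Concorde P4) regional brain time-activity curves in anesthetized cynomolgus monkey following injection of the [11C]-labelled tracer, with radioactivity followed over the scan.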"}, "[9]": {"system": "Cynomolgus monkey", "test": "Uptake in anesthetized cynomolgus monkey cerebellum after 18.5 mins", "assay_type": "ADME, organism-based, Macaca mulatta", "conditions": "rhesus monkey, in vivo", "procedure,_shortened": "as §2"}, "[10]": {"system": "Cynomolgus monkey", "test": "Uptake in anesthetized cynomolgus monkey cerebellum after 45.0 mins", "assay_type": "ADME, organism-based", "conditions": "in vivo, 0.75 h", "procedure,_shortened": "as §2"}, "[11]": {"system": "Cynomolgus monkey", "test": "Uptake in anesthetized cynomolgus monkey cerebellum after 95.0 mins", "assay_type": "ADME, organism-based", "conditions": "in vivo", "procedure,_shortened": "as §2"}, "[12]": {"system": "Cynomolgus monkey", "test": "Uptake in anesthetized cynomolgus monkey frontal after 65.0 mins", "assay_type": "ADME, organism-based, Frontal cortex", "conditions": "in vivo", "procedure,_shortened": "as §1"}, "[13]": {"system": "Cynomolgus monkey", "test": "Uptake in anesthetized cynomolgus monkey cerebellum after 115.0 mins", "assay_type": "ADME, organism-based", "conditions": "in vivo", "procedure,_shortened": "as §2"}, "[14]": {"system": "Cynomolgus monkey", "test": "Uptake in anesthetized cynomolgus monkey occipital after 2.5 mins", "assay_type": "ADME, organism-based, Macaca mulatta, Occipital cortex", "conditions": "rhesus monkey, in vivo", "procedure,_shortened": "as §1"}, "[15]": {"system": "Cynomolgus monkey", "test": "Uptake in anesthetized cynomolgus monkey occipital after 15.5 mins", "assay_type": "ADME, organism-based, Macaca mulatta, Occipital cortex", "conditions": "rhesus monkey, in vivo", "procedure,_shortened": "as §1"}, "[16]": {"system": "Cynomolgus monkey", "test": "Uptake in anesthetized cynomolgus monkey occipital after 55.0 mins", "assay_type": "ADME, organism-based, Occipital cortex", "conditions": "in vivo", "procedure,_shortened": "as §1"}, "[17]": {"system": "Cynomolgus monkey", "test": "Uptake in anesthetized cynomolgus monkey occipital after 65.0 mins", "assay_type": "ADME, organism-based, Macaca mulatta, Occipital cortex", "conditions": "rhesus monkey, in vivo", "procedure,_shortened": "as §1"}, "[18]": {"system": "Cynomolgus monkey", "test": "Uptake in anesthetized cynomolgus monkey occipital after 85.0 mins", "assay_type": "ADME, organism-based, Macaca mulatta, Occipital cortex", "conditions": "rhesus monkey, in vivo", "procedure,_shortened": "as §1"}, "[19]": {"system": "Cynomolgus monkey", "test": "Uptake in anesthetized cynomolgus monkey frontal after 15.5 mins", "assay_type": "ADME, organism-based, Frontal cortex", "conditions": "in vivo", "procedure,_shortened": "as §1"}, "[20]": {"system": "Cynomolgus monkey", "test": "Uptake in anesthetized cynomolgus monkey frontal after 22.5 mins", "assay_type": "ADME, organism-based, Frontal cortex", "conditions": "in vivo, 0.375 h", "procedure,_shortened": "as §1"}, "[21]": {"system": "Cynomolgus monkey", "test": "Uptake in anesthetized cynomolgus monkey frontal after 27.5 mins", "assay_type": "ADME, organism-based, Frontal cortex", "conditions": "in vivo", "procedure,_shortened": "as §1"}, "[22]": {"system": "Cynomolgus monkey", "test": "Uptake in anesthetized cynomolgus monkey frontal after 35.0 mins", "assay_type": "ADME, organism-based, Frontal cortex", "conditions": "in vivo", "procedure,_shortened": "as §1"}, "[23]": {"system": "Cynomolgus monkey", "test": "Uptake in anesthetized cynomolgus monkey frontal after 45.0 mins", "assay_type": "ADME, organism-based, Frontal cortex", "conditions": "in vivo, 0.75 h", "procedure,_shortened": "as §1"}, "[24]": {"system": "Cynomolgus monkey", "test": "Ratio of uptake in thalamus to cerebellum of anesthetized cynomolgus monkey after 65 mins", "assay_type": "ADME, organism-based", "conditions": "in vivo", "procedure,_shortened": "(§3)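 Baseline microPET (Concorde P4) in anesthetized cynomolgus monkey after injection of the [11C]-labelled tracer. Regional time-activity curves were taken, and each region's uptake was divided by cerebellum uptake (low-SERT reference) at 65, 85 and 105 min postinjection.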"}, "[25]": {"system": "Cynomolgus monkey", "test": "Ratio of uptake in midbrain to cerebellum of anesthetized cynomolgus monkey after 65 mins", "assay_type": "ADME, organism-based", "conditions": "in vivo", "procedure,_shortened": "as §3"}, "[26]": {"system": "Cynomolgus monkey", "test": "Ratio of uptake in occipital to cerebellum of anesthetized cynomolgus monkey after 85 mins", "assay_type": "ADME, organism-based", "conditions": "in vivo", "procedure,_shortened": "as §3"}, "[27]": {"system": "Cynomolgus monkey", "test": "Ratio of uptake in pons to cerebellum of anesthetized cynomolgus monkey after 105 mins", "assay_type": "ADME, organism-based", "conditions": "in vivo, 1.75 h", "procedure,_shortened": "as §3"}, "[28]": {"system": "Cynomolgus monkey", "test": "Ratio of uptake in medulla to cerebellum of anesthetized cynomolgus monkey after 105 mins", "assay_type": "ADME, organism-based", "conditions": "in vivo, 1.75 h", "procedure,_shortened": "as §3"}, "[29]": {"system": "Cynomolgus monkey", "test": "Ratio of uptake in frontal to cerebellum of anesthetized cynomolgus monkey after 105 mins", "assay_type": "ADME, organism-based", "conditions": "in vivo, 1.75 h", "procedure,_shortened": "as §3"}, "[30]": {"system": "Cynomolgus monkey", "test": "Ratio of uptake in occipital to cerebellum of anesthetized cynomolgus monkey after 105 mins", "assay_type": "ADME, organism-based", "conditions": "in vivo, 1.75 h", "procedure,_shortened": "as §3"}, "[31]": {"system": "Cynomolgus monkey", "test": "Uptake in anesthetized cynomolgus monkey caudate after 0.5 mins", "assay_type": "ADME, organism-based, Caudate nucleus", "conditions": "in vivo", "procedure,_shortened": "as §2"}, "[32]": {"system": "Cynomolgus monkey", "test": "Uptake in anesthetized cynomolgus monkey caudate after 2.5 mins", "assay_type": "ADME, organism-based, Caudate nucleus", "conditions": "in vivo", "procedure,_shortened": "as §2"}, "[33]": {"system": "Cynomolgus monkey", "test": "Uptake in anesthetized cynomolgus monkey caudate after 27.5 mins", "assay_type": "ADME, organism-based, Caudate nucleus", "conditions": "in vivo", "procedure,_shortened": "as §2"}, "[34]": {"system": "Cynomolgus monkey", "test": "Uptake in anesthetized cynomolgus monkey caudate after 35.0 mins", "assay_type": "ADME, organism-based, Caudate nucleus", "conditions": "in vivo", "procedure,_shortened": "as §2"}}, "data": [{"smiles": "[11CH3]OC(=O)[C@@H]1C2CCC(C[C@@H]1c1cccc(/C=C/Br)c1)N2", "note": "(some centres undefined)", "values": [{"measurement": "Drug uptake", "setting": "[1]", "result": 2.5}, {"measurement": "Drug uptake", "setting": "[2]", "result": 5.27}, {"measurement": "Drug uptake", "setting": "[3]", "result": 6.52}, {"measurement": "Drug uptake", "setting": "[4]", "result": 7.19}, {"measurement": "Drug uptake", "setting": "[5]", "result": 7.11}, {"measurement": "Drug uptake", "setting": "[6]", "result": 7.18}, {"measurement": "Drug uptake", "setting": "[7]", "result": 6.59}, {"measurement": "Drug uptake", "setting": "[8]", "result": 1.1}, {"measurement": "Drug uptake", "setting": "[9]", "result": 6.13}, {"measurement": "Drug uptake", "setting": "[10]", "result": 5.58}, {"measurement": "Drug uptake", "setting": "[11]", "result": 4.09}, {"measurement": "Drug uptake", "setting": "[12]", "result": 3.8}, {"measurement": "Drug uptake", "setting": "[13]", "result": 3.76}, {"measurement": "Drug uptake", "setting": "[14]", "result": 0.65}, {"measurement": "Drug uptake", "setting": "[15]", "result": 4.55}, {"measurement": "Drug uptake", "setting": "[16]", "result": 5.3}, {"measurement": "Drug uptake", "setting": "[17]", "result": 5.14}, {"measurement": "Drug uptake", "setting": "[18]", "result": 5.21}, {"measurement": "Drug uptake", "setting": "[19]", "result": 3.21}, {"measurement": "Drug uptake", "setting": "[20]", "result": 3.47}, {"measurement": "Drug uptake", "setting": "[21]", "result": 3.61}, {"measurement": "Drug uptake", "setting": "[22]", "result": 3.7}, {"measurement": "Drug uptake", "setting": "[23]", "result": 3.76}, {"measurement": "Ratio", "setting": "[24]", "result": 1.3}, {"measurement": "Ratio", "setting": "[25]", "result": 1.6}, {"measurement": "Ratio", "setting": "[26]", "result": 0.9}, {"measurement": "Ratio", "setting": "[27]", "result": 1.8}, {"measurement": "Ratio", "setting": "[28]", "result": 1.7}, {"measurement": "Ratio", "setting": "[29]", "result": 1.2}, {"measurement": "Ratio", "setting": "[30]", "result": 0.9}, {"measurement": "Drug uptake", "setting": "[31]", "result": 0.01}, {"measurement": "Drug uptake", "setting": "[32]", "result": 0.73}, {"measurement": "Drug uptake", "setting": "[33]", "result": 5.98}, {"measurement": "Drug uptake", "setting": "[34]", "result": 6.21}]}]}
